We go through 13 molecules from ChEMBL document CHEMBL3414528, “Novel naftopidil-related derivatives and their biological effects as alpha1-adrenoceptors antagonists and antiproliferative agents” (Eur J Med Chem, 2015).

For test [1], the target named is T1, Alpha-1B adrenergic receptor (Rattus norvegicus, UniProt P15823).
T1 sequence (P15823 whole entry): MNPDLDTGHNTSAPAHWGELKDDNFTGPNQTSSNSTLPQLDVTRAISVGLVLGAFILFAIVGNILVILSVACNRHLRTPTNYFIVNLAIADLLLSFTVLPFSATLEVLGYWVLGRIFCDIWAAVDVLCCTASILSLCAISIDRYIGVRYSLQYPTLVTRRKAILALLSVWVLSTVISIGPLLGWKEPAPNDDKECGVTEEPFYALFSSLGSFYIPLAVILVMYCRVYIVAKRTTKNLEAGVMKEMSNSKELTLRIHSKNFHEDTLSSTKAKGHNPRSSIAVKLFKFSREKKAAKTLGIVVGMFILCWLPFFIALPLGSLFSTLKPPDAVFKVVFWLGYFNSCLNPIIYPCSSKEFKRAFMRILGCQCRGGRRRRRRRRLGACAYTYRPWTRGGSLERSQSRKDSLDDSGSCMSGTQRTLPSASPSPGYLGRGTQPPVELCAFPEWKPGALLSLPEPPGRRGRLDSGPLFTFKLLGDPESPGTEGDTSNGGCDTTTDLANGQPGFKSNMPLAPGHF
Put plainly: Antagonist activity at Sprague-Dawley rat spleen adrenergic alpha-1B receptor after 20 mins. As to conditions: read-out: pA2 (converted). The essentials:
(§1)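 Isolated rat tissues (prostatic vas deferens, spleen, thoracic aorta) contracted with cumulative norepinephrine; concentration-response curves recorded in presence of increasing antagonist concentrations, antagonism read as rightward curve shift. Mean ± SEM of five to eight separate experiments.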

Test [2] is filed under the species Rattus norvegicus. Put plainly: Selectivity ratio for Sprague-Dawley rat thoracic aorta adrenergic alpha-1D receptor to Sprague-Dawley rat prostatic vas deferens adrenergic alpha-1A receptor.
The target of test [3] is T2, Alpha-1D adrenergic receptor (Rattus norvegicus, UniProt P23944).
T2 sequence (P23944 whole entry): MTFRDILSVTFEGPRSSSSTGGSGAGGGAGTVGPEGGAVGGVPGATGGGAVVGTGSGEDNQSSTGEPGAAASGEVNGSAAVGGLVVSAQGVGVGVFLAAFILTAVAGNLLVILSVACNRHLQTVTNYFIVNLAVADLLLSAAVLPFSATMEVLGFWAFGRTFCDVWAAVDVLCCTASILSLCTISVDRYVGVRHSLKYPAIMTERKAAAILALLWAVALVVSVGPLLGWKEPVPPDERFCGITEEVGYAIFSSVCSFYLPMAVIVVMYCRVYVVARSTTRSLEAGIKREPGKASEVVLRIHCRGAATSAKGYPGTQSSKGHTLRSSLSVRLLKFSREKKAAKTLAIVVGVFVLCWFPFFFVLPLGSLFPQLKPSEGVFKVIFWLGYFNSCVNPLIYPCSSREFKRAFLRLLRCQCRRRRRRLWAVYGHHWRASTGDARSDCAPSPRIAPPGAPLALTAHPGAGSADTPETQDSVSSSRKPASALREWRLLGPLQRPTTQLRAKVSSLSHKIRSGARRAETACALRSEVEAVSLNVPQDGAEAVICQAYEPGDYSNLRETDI
Put plainly: Antagonist activity at Sprague-Dawley rat thoracic aorta adrenergic alpha-1D receptor after 20 mins. Conditions: read-out: pA2 (converted). The method, boiled down: as §1

Test [4] concerns the target T3, Alpha-1A adrenergic receptor (Rattus norvegicus, UniProt P43140).
T3 sequence (P43140 whole entry): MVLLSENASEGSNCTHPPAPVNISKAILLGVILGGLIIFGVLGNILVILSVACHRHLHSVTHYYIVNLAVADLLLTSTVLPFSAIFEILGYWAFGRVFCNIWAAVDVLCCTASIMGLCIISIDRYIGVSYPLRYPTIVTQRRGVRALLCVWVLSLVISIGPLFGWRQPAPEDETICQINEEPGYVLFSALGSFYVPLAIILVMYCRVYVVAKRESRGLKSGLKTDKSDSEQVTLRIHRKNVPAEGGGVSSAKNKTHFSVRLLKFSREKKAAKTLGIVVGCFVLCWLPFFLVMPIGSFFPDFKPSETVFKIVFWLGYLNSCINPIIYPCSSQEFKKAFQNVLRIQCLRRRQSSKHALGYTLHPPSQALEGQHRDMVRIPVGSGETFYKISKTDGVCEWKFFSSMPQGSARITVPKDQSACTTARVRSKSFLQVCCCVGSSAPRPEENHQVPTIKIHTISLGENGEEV
Put plainly: Antagonist activity at Sprague-Dawley rat prostatic vas deferens adrenergic alpha-1A receptor after 20 mins. As to conditions: read-out: pA2 (converted). The essentials:
as §1

Test [5] is filed under the species Rattus norvegicus. Put plainly: Selectivity ratio for Sprague-Dawley rat thoracic aorta adrenergic alpha-1D receptor to Sprague-Dawley rat spleen adrenergic alpha-1B receptor. It is filed as tissue-based.
The species entered for test [6] is Rattus norvegicus. Put plainly: Selectivity ratio for Sprague-Dawley rat prostatic vas deferens adrenergic alpha-1A receptor to Sprague-Dawley rat spleen adrenergic alpha-1B receptor.
A short description of test [7]: Cytotoxicity against human PC3 cells after 48 hrs by WST-8 assay. The format is functional, cell-based. Conditions: PC-3, 48 h.
The test system of test [8] is DU-145. Put plainly: Cytotoxicity against human DU145 cells after 48 hrs by WST-8 assay. It is filed as functional, cell-based. Conditions: DU-145, 48 h. In general terms: Tetrazolium assays rely on reduction of a dye to a coloured formazan, in cell work by metabolically active cells.
Test [9] deals with LNCaP. Put plainly: Cytotoxicity against human LNCAP cells after 48 hrs by WST-8 assay. It is filed as functional, cell-based.
Test [10] has as its system DU-145. Put plainly: Cytotoxicity against human DU145 cells. It is filed as functional, cell-based.
Test [11] is described as follows: Cytotoxicity against human PC3 cells. As to conditions: PC-3. It is filed as functional, cell-based.

The structures appear in SMILES notation.

Turning to `COc1ccccc1N1CCN(CCCNC(=O)c2cn(C)c3ccccc23)CC1`, the Kb is 166 nM in [1], 5.5 nM in test [3] and 52.5 nM in test [4]. For the same molecule, the Ratio in test [2] came out at 9.6; in [5], 30.2; in [6] it was 3.2.

For `COc1ccccc1N1CCN(CCCNC(=O)Cc2c[nH]c3ccccc23)CC1`, the Kb in test [1] was 513 nM; in test [3] it was 5.25 nM; in [4], 7.94 nM. The Ratio in test [2] is 1.5; in [5], 97.7; in [6], 64.6.

`COc1ccccc1N1CCN(CCCNC(=O)c2cc3cc(O)ccc3[nH]2)CC1`: the values for the Kb in test [1], in test [3] and in [4] were 155 nM, 26.9 nM and 55 nM, respectively. Moreover, the Ratio in test [2] was 2; in test [5], 5.6; in test [6], 2.8.

For `COc1ccccc1N1CCN(CCCNC(=O)c2cc3cccc([N+](=O)[O-])c3[nH]2)CC1`, the figures for the Kb in [1], in [3] and in [4] were 646 nM, 28.2 nM and 58.9 nM, respectively. In addition, the Ratio in [2] amounted to 2.1; in [5], 22.9; in test [6] it was 11.

Turning to `COc1cc2nc(N3CCN(C(=O)C4CCCO4)CC3)nc(N)c2cc1OC` (stereo not drawn) [TERAZOSIN], the Kb in test [1] was 2.57 nM; in test [3] it was 1.48 nM.

As to `COc1ccc2[nH]c(C(=O)NCCCN3CCN(c4ccccc4OC)CC3)cc2c1`, the Kb is 1450 nM in test [1], 58.9 nM in test [3] and 77.6 nM in test [4]. Besides, the results for the Ratio in test [2], in test [5] and in [6] were 1.3, 24.5 and 18.6, respectively.

Turning to `COc1ccccc1N1CCN(CCCNC(=O)CCc2c[nH]c3ccccc23)CC1`, the Kb was 219 nM in [1], 34.7 nM in test [3] and 195 nM in [4]. Also, the results for the Ratio in test [2], in test [5] and in [6] were 5.6, 6.3 and 1.1, respectively.

The term IC50 denotes the midpoint of a concentration-inhibition curve. The molecule `COc1cc2nc(N3CCN(C(=O)C4COc5ccccc5O4)CC3)nc(N)c2cc1OC` (stereo not drawn) [DOXAZOSIN] gave an IC50 in [7] greater than 50000 nM.

On to `COc1ccccc1N1CCN(CCCNC(=O)c2ccc3[nH]ccc3c2)CC1`, for which the Kb in test [1] was 123 nM; in [3], 11.7 nM; in test [4], 26.3 nM. In addition, the results for the Ratio in test [2], in test [5] and in [6] were 2.2, 10.5 and 4.7, respectively.

Consider `COc1ccccc1N1CCN(CCCNC(=O)c2cc3cc(Cl)ccc3[nH]2)CC1`, for which the Kb in [1] was 257 nM; in test [3], 19.5 nM; in [4], 47.9 nM. Further, the figures for the Ratio in test [2], in test [5] and in test [6] were 2.5, 13.2 and 5.4, respectively. Further, the figures for the IC50 in test [8], in test [7] and in [9] were 47000 nM, 36900 nM and 28400 nM, respectively.

For the molecule `COc1ccccc1N1CCN(CCCNC(=O)CCCc2c[nH]c3ccccc23)CC1`, the Kb was 95.5 nM in test [1], 5.13 nM in [3] and 12.6 nM in [4]. The Ratio in test [2] came out at 2.5; in test [5], 18.6; in [6], 7.6. In addition, the figures for the IC50 in test [8], in test [7] and in test [9] were greater than 100000 nM, greater than 100000 nM and 52300 nM, respectively.

With `COc1ccccc1N1CCN(CC(O)COc2cccc3ccccc23)CC1` (stereo not drawn) [NAFTOPIDIL], the Kb is 178 nM in [1], 11.7 nM in test [3] and 33.1 nM in test [4]. The Ratio in [2] was found to be 2.8; in test [5], 15.1; in [6], 5.4. Besides, the half-inhibitory concentration (IC50) is 22200 nM in test [10]; greater than 50000 nM in test [8]; 33200 nM in [11]; greater than 50000 nM in test [7]; greater than 50000 nM in test [9].

`COc1ccccc1N1CCN(CCCNC(=O)c2cc3ccc(Br)cc3[nH]2)CC1`: the Kb is 209 nM in [1], 15.1 nM in [3] and 69.2 nM in [4]. The figures for the Ratio in test [2], in [5] and in [6] were 4.6, 13.8 and 3, respectively. The IC50 in test [8] was found to be 39300 nM; in [7], 31200 nM; in test [9], 26700 nM.
